Results on seven compounds are retold here after publication PMC6545551 (ACS Omega, 2019).

One data set addresses T1, ovine COX-1 (Ovis aries, UniProt P05979).
T1 sequence (P05979 25-600): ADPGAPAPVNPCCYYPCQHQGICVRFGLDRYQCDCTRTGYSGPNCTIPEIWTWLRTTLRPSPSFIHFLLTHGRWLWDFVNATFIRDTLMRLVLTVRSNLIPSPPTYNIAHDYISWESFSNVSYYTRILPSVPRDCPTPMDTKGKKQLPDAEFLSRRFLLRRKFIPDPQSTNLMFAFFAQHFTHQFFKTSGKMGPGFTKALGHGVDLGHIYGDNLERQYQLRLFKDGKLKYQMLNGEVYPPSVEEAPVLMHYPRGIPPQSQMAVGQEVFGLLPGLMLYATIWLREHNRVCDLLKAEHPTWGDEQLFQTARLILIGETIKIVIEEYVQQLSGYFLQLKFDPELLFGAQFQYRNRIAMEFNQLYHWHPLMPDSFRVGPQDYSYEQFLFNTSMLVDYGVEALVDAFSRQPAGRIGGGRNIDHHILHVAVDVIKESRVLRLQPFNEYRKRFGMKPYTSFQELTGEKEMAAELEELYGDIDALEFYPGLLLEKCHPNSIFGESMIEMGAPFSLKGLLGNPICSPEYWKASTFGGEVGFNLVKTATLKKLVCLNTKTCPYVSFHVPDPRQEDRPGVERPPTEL
The data set can be described thus: Inhibition of purified ovine COX-1. The class given is biochemical.

In data set [1] the target is T2, COX-2 in 1483 HNSCC cells (Homo sapiens, UniProt P35354).
T2 sequence (P35354 18-604): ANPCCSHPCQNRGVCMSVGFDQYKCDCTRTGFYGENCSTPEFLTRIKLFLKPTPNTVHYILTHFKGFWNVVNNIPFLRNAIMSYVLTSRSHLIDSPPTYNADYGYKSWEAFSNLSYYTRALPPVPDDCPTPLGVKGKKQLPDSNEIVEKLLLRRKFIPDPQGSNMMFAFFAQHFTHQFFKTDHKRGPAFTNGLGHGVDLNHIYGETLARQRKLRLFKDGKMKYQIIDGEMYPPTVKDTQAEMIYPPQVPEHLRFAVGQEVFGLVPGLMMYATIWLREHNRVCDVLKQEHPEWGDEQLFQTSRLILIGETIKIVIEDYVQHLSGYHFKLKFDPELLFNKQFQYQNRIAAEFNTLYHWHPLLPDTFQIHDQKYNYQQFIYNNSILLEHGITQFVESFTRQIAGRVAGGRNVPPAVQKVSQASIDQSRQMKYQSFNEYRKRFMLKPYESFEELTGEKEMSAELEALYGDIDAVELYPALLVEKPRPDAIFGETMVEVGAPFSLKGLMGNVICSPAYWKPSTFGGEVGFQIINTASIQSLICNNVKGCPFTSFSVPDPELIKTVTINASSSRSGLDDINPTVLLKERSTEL
The data set can be described thus: Inhibition of COX-2 in intact 1483 HNSCC cells. In kind it is cell-based.

The next data set concerns the target COX-1 in OVCAR3 cells (Homo sapiens, UniProt P23219). The data set can be described thus: Inhibition of COX-1 in intact OVCAR3 cells. The class given is cell-based.
For a further data set, the target named is T3, mouse COX-2 (Mus musculus, UniProt Q05769).
T3 sequence (Q05769 18-604): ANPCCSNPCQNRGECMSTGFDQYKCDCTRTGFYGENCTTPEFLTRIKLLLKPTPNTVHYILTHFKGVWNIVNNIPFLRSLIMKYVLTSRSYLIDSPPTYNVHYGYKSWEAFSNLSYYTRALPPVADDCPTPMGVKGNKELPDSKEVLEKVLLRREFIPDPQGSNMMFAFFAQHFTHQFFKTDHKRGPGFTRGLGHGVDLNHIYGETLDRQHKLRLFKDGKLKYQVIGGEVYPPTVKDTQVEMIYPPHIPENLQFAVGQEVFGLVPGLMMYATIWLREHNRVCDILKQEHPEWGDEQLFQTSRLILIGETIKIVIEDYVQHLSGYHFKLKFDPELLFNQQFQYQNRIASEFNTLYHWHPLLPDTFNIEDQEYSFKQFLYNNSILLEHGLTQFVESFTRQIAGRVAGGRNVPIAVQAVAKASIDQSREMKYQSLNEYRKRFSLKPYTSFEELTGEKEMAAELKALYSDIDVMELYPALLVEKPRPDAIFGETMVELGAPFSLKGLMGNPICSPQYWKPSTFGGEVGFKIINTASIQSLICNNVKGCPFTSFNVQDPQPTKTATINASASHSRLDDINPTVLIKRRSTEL
Put plainly: Inhibition of purified COX-2. In kind it is biochemical.

Data set [2] can be described thus: Plasma protein binding, human plasma. The class given is in vitro ADME. An outline of the steps: (§1)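 Equilibrium dialysis in a high-throughput micro-equilibrium device, with test compound incubated in mouse, dog or human plasma at 37 °C. Samples were taken at 0 and 4.5 h and quantified by fast-gradient LC–MS/MS. Unbound fraction was calculated as buffer-side concentration divided by protein-side concentration. Recovery was the summed buffer and protein chamber concentrations relative to the 0 h concentration.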

Data set [3] in a line: In vivo biodistribution and defluorination of unlabeled FDF in C57BL/6 mice. Also noted: species or system mouse. The settings on record: 10 mg/kg i.p., 60 min. The essentials:
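Male C57BL/6 mice (30 g, three per group) received unlabeled test compound at 10 mg/kg i.p. "at 10 min intervals." At 60 min, brain, lungs, heart, kidney, liver and muscle were taken, rinsed in cold PBS and frozen at −80 °C. Tissues were homogenized in acetonitrile, extracts dried and reconstituted in methanol/water. Quantitation was by C18 LC–MS/MS, SRM m/z 279 → 236, against a 1:1 methanol/water standard curve.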

Data set [4] is described as follows: In vivo plasma half-life of FDF in mice. The settings on record: male, CD-1, mouse, ip, 10 mg/kg.
Data set [5] is described as follows: Plasma protein binding, free fraction across species. In kind it is in vitro ADME. The settings on record: mouse, dog, human. The essentials: as §1
Data set [6] can be described thus: Plasma protein binding, mouse plasma. In kind it is in vitro ADME. An outline of the steps:
as §1

A short description of data set [7]: Plasma protein binding, dog plasma. In kind it is in vitro ADME. The essentials: as §1

The structures appear in SMILES notation. Where two headings read alike, the source gives them in different places.

COX-1 in OVCAR3 cells, sequence (P23219 24-599): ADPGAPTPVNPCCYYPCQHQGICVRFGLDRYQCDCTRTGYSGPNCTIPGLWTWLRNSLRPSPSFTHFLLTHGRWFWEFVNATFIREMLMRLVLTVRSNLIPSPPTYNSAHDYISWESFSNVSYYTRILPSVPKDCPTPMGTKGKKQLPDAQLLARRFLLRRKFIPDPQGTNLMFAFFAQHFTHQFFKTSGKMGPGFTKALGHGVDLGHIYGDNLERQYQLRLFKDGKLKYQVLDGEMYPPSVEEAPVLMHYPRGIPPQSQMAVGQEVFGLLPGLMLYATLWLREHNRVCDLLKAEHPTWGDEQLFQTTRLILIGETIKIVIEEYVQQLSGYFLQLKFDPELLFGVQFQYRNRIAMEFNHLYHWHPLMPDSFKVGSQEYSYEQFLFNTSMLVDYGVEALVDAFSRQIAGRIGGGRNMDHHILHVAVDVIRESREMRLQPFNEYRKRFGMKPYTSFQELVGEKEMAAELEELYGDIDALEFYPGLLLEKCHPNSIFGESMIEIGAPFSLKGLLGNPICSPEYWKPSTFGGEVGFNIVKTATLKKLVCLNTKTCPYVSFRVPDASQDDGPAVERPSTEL

`CC1(C)OC(=O)C(c2ccccc2)=C1c1ccccc1` [Compound 1, 5,5-Dimethyl-3,4-diphenylfuran-2(5H)-one]: the IC50 is 360 nM on ovine COX-1, more than 5000 nM in data set [1] and 120 nM on COX-1 in OVCAR3 cells. For the same compound, on mouse COX-2 (at concentrations up to 25 μM), the “Inhibition of purified COX-2 (in words)” value is “no inhibition”.
`Cc1ccc(C2=C(c3ccccc3)C(=O)OC2(C)C)cc1` [Compound 2, 5,5-Dimethyl-3-phenyl-4-(p-tolyl)furan-2(5H)-one]: the IC50 against ovine COX-1 was 50 nM; in data set [1] it was more than 5000 nM; at COX-1 in OVCAR3 cells, 490 nM.
Consider `CC1(C)OC(=O)C(c2ccc(F)cc2)=C1c1ccccc1` [Compound 3, 3-(4-Fluorophenyl)-5,5-dimethyl-4-phenylfuran-2(5H)-one], for which the IC50 is 640 nM against ovine COX-1, more than 5000 nM in [1] and 280 nM against COX-1 in OVCAR3 cells.
As for `Cc1ccc(C2=C(c3ccc(F)cc3)C(=O)OC2(C)C)cc1` [Compound 4, 3-(4-Fluorophenyl)-5,5-dimethyl-4-(p-tolyl)furan-2(5H)-one], the fraction unbound at 4.5 h in data set [2] was approximately 0.01; in [5], 0.0099 to 0.025; in data set [6] it was 0.025; in [7], approximately 0.01. In addition, the IC50 against ovine COX-1 is 140 nM; in data set [1] it was more than 5000 nM; against COX-1 in OVCAR3 cells it was 220 nM. The “Defluorinated metabolite in other organs” value in data set [3] is recorded as “below the quantification limit”. In addition, the “Uptake in the kidney (average)” value in data set [3] turned out to be 8.87 nmol/g tissue. Further, the “Uptake in the liver (overall average)” value in data set [3] is 0.61 nmol/g tissue. The half-life in data set [4] was 1.2 h.
As for `Cc1ccc(C2=C(c3cccc(F)c3)C(=O)OC2(C)C)cc1` [Compound 5, 3-(3-Fluorophenyl)-5,5-dimethyl-4-(p-tolyl)furan-2(5H)-one], the results for the IC50 (on ovine COX-1; in [1]; at COX-1 in OVCAR3 cells) were 50 nM, more than 5000 nM and 130 nM, respectively.
On the same counts, the results for `Cc1ccc(C2=C(c3ccc(I)cc3)C(=O)OC2(C)C)cc1` [Compound 6, 3-(4-Iodophenyl)-5,5-dimethyl-4-(p-tolyl)furan-2(5H)-one] are 40 nM, more than 5000 nM and 800 nM.
For `COc1ccc([I+]c2ccc(C3=C(c4ccc(C)cc4)C(C)(C)OC3=O)cc2)cc1.Cc1ccc(S(=O)(=O)[O-])cc1` [Compound 7, (4-(5,5-Dimethyl-2-oxo-4-(p-tolyl)-2,5-dihydrofuran-3-yl)phenyl)(4-methoxyphenyl)iodonium Tosylate], on ovine COX-1, the IC50 is more than 25000 nM and the “Inhibition of purified COX-1 (in words)” value is “failed to inhibit”. Further, in data set [1], the IC50 was more than 5000 nM and the “Inhibition of COX-2 in 1483 HNSCC cells (in words)” value was “inactive”. Also, at COX-1 in OVCAR3 cells, the IC50 is more than 5000 nM and the “Inhibition of COX-1 in intact OVCAR3 cells (in words)” value was “inactive”. For the same compound, the “Inhibition of purified COX-2 (in words)” value on mouse COX-2 is listed as “failed to inhibit”.
